Data on five compounds can be found in ChEMBL document CHEMBL3091343, “Nicotinamide phosphoribosyltransferase inhibitors, design, preparation, and structure-activity relationship” (J Med Chem, 2013).

The subject of data set [1] is MCF7. As to the kind of experiment: Cytotoxicity against human MCF-7 cells assessed as growth inhibition after 72 hrs by WST-1 assay. Type of data set: functional, cell-based. As to conditions: MCF7, 72 h.
The next data set relates to Plasma. As to the kind of experiment: Metabolic stability in mouse plasma assessed as compound hydrolysis. In kind it is ADME, cell-free.
Data set [2] deals with A2780. Kind of data set: Cytotoxicity against human A2780 cells assessed as growth inhibition after 72 hrs by WST-1 assay. In kind it is functional, cell-based. As to conditions: A2780, 72 h.
Data set [3] in a line: Cytotoxicity against human W1L2 cells assessed as growth inhibition after 72 hrs by trypan blue assay. In kind it is functional, cell-based. As to conditions: WIL2, 72 h.
Data set [4] relates to A2780. Kind of data set: Ratio of APO866 to compound for antitumor activity against human A2780 cells xenografted in NMRI/nude mouse. Type of data set: functional.
Data set [5] deals with A2780. As to the kind of experiment: Antitumor activity against human A2780 cells xenografted in NMRI/nude mouse assessed as tumor growth inhibition at 1.25 mg/kg, ip bid administered for 5 days measured at day 14 relative to vehicle-treated control. In kind it is functional. The following applies: route intraperitoneal. The method in brief:
(§1)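 A2780 xenografts started from small tumours (about 100 mm³). Dosing was i.p. bid on days 0-4. Tumour volume was estimated as width²×length/2 and compared at day 14 with vehicle-treated animals as T/C%.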

In data set [6] the test system is A2780. Kind of data set: Antitumor activity against human A2780 cells xenografted in NMRI/nude mouse assessed as tumor growth inhibition at 2.5 mg/kg, ip bid administered for 5 days measured at day 14 relative to vehicle-treated control. In kind it is functional. As to conditions: route intraperitoneal. The method in brief:
as §1

Data set [7] deals with A2780. Kind of data set: Antitumor activity against human A2780 cells xenografted in NMRI/nude mouse assessed as tumor growth inhibition at 0.63 mg/kg, ip bid administered for 5 days measured at day 14 relative to vehicle-treated control. In kind it is functional. As to conditions: route intraperitoneal. In outline:
as §1

Data set [8] concerns A2780. As to the kind of experiment: Antitumor activity against human A2780 cells xenografted in NMRI/nude mouse assessed as tumor growth inhibition at 5 to 10 mg/kg, ip bid administered for 10 days measured during compound administration. In kind it is functional, organism-based. The method in brief:
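Mice bearing large A2780 xenografts were dosed i.p. bid at 5 and 10 mg/kg. Toxic signs were scored as body weight loss and reduced activity level compared with control mice. Tumour volume was estimated as width²×length/2.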

Data set [9] relates to A2780. Kind of data set: Antitumor activity against human A2780 cells xenografted in NMRI/nude mouse containing large tumors assessed as tumor growth inhibition at 3 mg/kg, ip bid administered on day 1 to 4 and day 7 to 11 measured during compound administration. In kind it is functional, organism-based. Also on record: dose 3 mg/kg.
Another data set concerns SK-OV-3. As to the kind of experiment: Cytotoxicity against human SKOV3 cells by clonogenic assay. In kind it is functional, cell-based.
The nature of data set [10]: Cytotoxicity against human NYH cells by clonogenic assay. Type of data set: functional, cell-based.
Another data set has as its system PC-3. Kind of data set: Cytotoxicity against human PC3 cells by clonogenic assay. Type of data set: functional, cell-based.
Data set [11] concerns MCF7. As to the kind of experiment: Cytotoxicity against human MCF7 cells after 96 hrs by clonogenic assay. In kind it is functional, cell-based. The following applies: MCF7, 96 h. In outline: (§2)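 Cells were exposed to compound for the indicated time and then seeded in 3% agar over a sheep erythrocyte feeder layer. Plates were cultured 14–21 days at 37 °C, and colonies were counted with a digital colony counter.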

In data set [12] the test system is MCF7. As to the kind of experiment: Cytotoxicity against human MCF7 cells after 24 hrs by clonogenic assay. In kind it is functional, cell-based. The following applies: MCF7, 24 h. The method in brief: as §2
For the next data set, the system named is DU-145. As to the kind of experiment: Cytotoxicity against human DU145 cells by clonogenic assay. Type of data set: functional, cell-based.
Another data set relates to A-431. Kind of data set: Cytotoxicity against human A431 cells by clonogenic assay. In kind it is functional, cell-based.
The test system of data set [13] is A2780. As to the kind of experiment: Cytotoxicity against human A2780 cells after 24 hrs by clonogenic assay. Type of data set: functional, cell-based. As to conditions: A2780, 24 h. In outline: as §2
In data set [14] the test system is HCT-116. As to the kind of experiment: Resistance factor, ratio of IC50 for APO866-resistant human HCT116 cells to IC50 for human HCT116 cells. Type of data set: functional.
Data set [15] concerns HCT-116. As to the kind of experiment: Cytotoxicity against APO866-resistant human HCT116 cells assessed as growth inhibition after 72 hrs by WST-1 assay. The following applies: HCT-116, 72 h. In kind it is functional, cell-based.
Data set [16] concerns HCT-116. Kind of data set: Cytotoxicity against human HCT116 cells assessed as growth inhibition after 72 hrs by WST-1 assay. Type of data set: functional, cell-based. The following applies: HCT-116, 72 h.
Another data set has as its system Mus musculus. Kind of data set: Toxicity in human A2780 cells xenografted NMRI/nude mouse containing small tumors assessed as effect on body weight at 15 mg/kg, ip bid administered for 5 days measured at day 14 relative to vehicle-treated control. Type of data set: organism-based. Also on record: dose 15 mg/kg, route intraperitoneal. As to conditions: in vivo, 120 h.

Data set [17] has as its system A2780. Kind of data set: Antitumor activity against human A2780 cells xenografted in NMRI/nude mouse assessed as tumor growth inhibition at 15 mg/kg, ip bid administered for 5 days measured at day 14 relative to vehicle-treated control. As to conditions: route intraperitoneal. Type of data set: functional.
Data set [18] can be described thus: AUC in NMRI mouse at 20 mg/kg, iv. Type of data set: ADME, organism-based. As to conditions: plasma. Also on record: dose 20 mg/kg, route intravenous. In outline: (§3)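 Mouse PK after a single i.v. dose. Plasma proteins were precipitated with acetonitrile containing internal standard (3:1 v/v). Samples were analysed by UPLC-MS/MS on a C18 column at 40°C with an acetonitrile–0.05% formic acid gradient, using positive electrospray MRM. Parameters were derived by non-compartmental analysis.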

The nature of data set [19]: Clearance in NMRI mouse at 20 mg/kg, iv. In kind it is ADME, organism-based. Also on record: dose 20 mg/kg, route intravenous. The following applies: in vivo. In outline: as §3
A short description of data set [20]: Apparent volume of distribution in NMRI mouse at 20 mg/kg, iv. In kind it is ADME, organism-based. Also on record: dose 20 mg/kg, route intravenous. As to conditions: in vivo, read-out: Vz. In outline:
as §3

Data set [21] in a line: Cmax in NMRI mouse at 20 mg/kg, iv. In kind it is ADME, organism-based. Also on record: dose 20 mg/kg, route intravenous. The following applies: in vivo. The method in brief: as §3
The nature of data set [22]: Tmax in NMRI mouse at 20 mg/kg, iv. Also on record: dose 20 mg/kg, route intravenous. As to conditions: in vivo. In kind it is ADME, organism-based. The method in brief:
as §3

Data set [23] in a line: Half life in NMRI mouse at 20 mg/kg, iv. In kind it is ADME, organism-based. Also on record: dose 20 mg/kg, route intravenous. As to conditions: in vivo. The method in brief: as §3
Data set [24] in a line: Toxicity in ip dosed NMRI mouse assessed as blood cell count administered as bid for 5 days. In kind it is organism-based. As to conditions: in vivo.
A short description of data set [25]: Toxicity in ip dosed NMRI mouse assessed as body weight loss administered as bid for 5 days. Type of data set: organism-based. The following applies: in vivo.
Data set [26] concerns MCF7. Kind of data set: cells. As to conditions: Homo sapiens.
In data set [27] the test system is A2780. As to the kind of experiment: cells. As to conditions: Homo sapiens.

Activity calls are given as the source filed them. The calls are words filed in the database; no cut-off is given here.

`N#C/N=C(\NCCCCC[C@@H](Cc1ccccc1)C(=O)NOC1CCCCC1)Nc1ccncc1`: the results for the half-inhibitory concentration (IC50) in the data set with MCF7 [1] and in the data set with A2780 [2] were 5.3 nM and 0.32 nM, respectively. In addition, in the data set on Plasma, the Stability result is on record as “Unstable”.
The matching figures for `N#C/N=C(\NCCCCC[C@H](Cc1ccccc1)C(=O)NOC1CCCCC1)Nc1ccncc1`: 1.7 nM, 0.22 nM and “Unstable”.
`C#CCN(Cc1cc2c(O)nc(C)nc2cc1Br)c1ccc(C(=O)NCc2cccnc2)cc1`: the IC50 in data set [3] was 2.8 nM.
As for `N#C/N=C(\NCCCCCCS(=O)(=O)N(OCCN1CCOCC1)C1CCCCC1)Nc1ccncc1`, the Ratio in the data set with A2780 [4] came out at 12. Further, the T/C was determined as 40% in the data set on A2780 [5], 24% with A2780 [6] and 82% with A2780 [7]. Moreover, the TGI entry in the data set on A2780 [8] and with A2780 [9] was “Active” each time. In addition, the IC50 was 9.9 nM in the data set on SK-OV-3; 0.3 nM in data set [10]; 0.53 nM in the data set with PC-3; 1.9 nM in the data set on MCF7 [11]; more than 50 nM with MCF7 [12]; more than 50 nM with DU-145. Also, the IC50 in the data set on A-431 was more than 50 nM; in the data set on A2780 [13], 0.55 nM; in the data set on HCT-116 [15] it was more than 5000 nM; with HCT-116 [16] it was 1.9 nM; in the data set with MCF7 [1], 0.33 nM; with A2780 [2] it was 0.025 nM. Also, the “Ratio IC50” value in the data set with HCT-116 [14] is reported as 128.
On to `O=C(/C=C/c1cccnc1)NCCCCC1CCN(C(=O)c2ccccc2)CC1` [DAPORINAD], for which, in the data set with Mus musculus, the Activity result is reported as “Non-toxic”. In addition, the T/C with A2780 [17] turned out to be 52%. In data set [18], the AUC stood at 12300 ng·h/mL. In [19], this compound gave a clearance of 27 mL/min/kg. Further, the Vd in [20] came out at 0.998 L/kg. This compound also displayed a Cmax in data set [21] of 14600 ng/mL. For the same compound, the time of peak concentration (Tmax) in data set [22] worked out at 15 min. Also, the half-life in data set [23] was 24 min. Also, the MTD at 120 h in data set [24] and in [25] was less than 10 mg/kg throughout. Moreover, the IC50 in the data set on SK-OV-3 was 211 nM; in data set [10] it was 1.5 nM; in the data set on PC-3, 3.8 nM; in the data set on A-431, 6.1 nM; in the data set on HCT-116 [15], 946 nM; in the data set with HCT-116 [16], 10.9 nM. For the same compound, the IC50 in the data set on MCF7 [1] worked out at 7.4 nM; in the data set on A2780 [2] it was 1.6 nM; in the data set with MCF7 [26] it was 8.4 nM; in the data set on A2780 [27], 5.7 nM.
